From ChEMBL document CHEMBL4402513, “Bio-Inspired Dual-Selective BCL-2/c-MYC G-Quadruplex Binders: Design, Synthesis, and Anticancer Activity of Drug-like Imidazo[2,1-i]purine Derivatives” (J Med Chem, 2020)
Each block holds one compound with its values, some of them ahead of it. Active and inactive are the calls of the source. The calls are words filed in the database; no cut-off is given here.

Assays:
[1] = system: Quadruplex DNA; experiment: Binding affinity to synthetic c-MYC G4 quadruplex DNA assessed as change in melting temperature at 10 molar equiv to DNA measured after 10 mins by circular dichroism melting analysis; type: nucleic-acid assay
Outline: (§1)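 CD melting of folded DNA (G4 10 µM, duplex 15 µM) in 20 mM KCl, 5 mM KH2PO4 (pH 7.0), without and with 10 molar equivalents of ligand. Tm was taken from curve fitting, and ΔTm = Tm(DNA+ligand) − Tm(DNA). Runs were done in triplicate and averaged.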

[2] = Binding affinity to synthetic 20-mer hairpin duplex DNA assessed as change in melting temperature at 10 molar equiv to DNA measured after 10 mins by circular dichroism melting analysis; outline: as §1
[3] = system: Quadruplex DNA; experiment: Binding affinity to synthetic BCL2 G4 quadruplex DNA assessed as change in melting temperature at 10 molar equiv to DNA measured after 10 mins by circular dichroism melting analysis; type: nucleic-acid assay; outline: as §1
[4] = system: Quadruplex DNA; experiment: Binding affinity to synthetic c-KIT1 G4 quadruplex DNA assessed as change in melting temperature at 10 molar equiv to DNA measured after 10 mins by circular dichroism melting analysis; type: nucleic-acid assay; outline: as §1
[5] = system: Quadruplex DNA; experiment: Binding affinity to human telomeric 23 G4 quadruplex DNA assessed as change in melting temperature at 10 molar equiv to DNA measured after 10 mins by circular dichroism melting analysis; type: nucleic-acid assay; outline: as §1
[6] = system: Quadruplex DNA; experiment: Binding affinity to synthetic c-MYC G4 quadruplex DNA assessed as change in chiral structure at 10 molar equiv to DNA measured after 10 mins by circular dichroism spectroscopic analysis; type: nucleic-acid assay
Outline: (§2)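 CD spectra of annealed DNA in 20 mM KCl, 5 mM KH2PO4 (pH 7.0). G4 DNAs were at 10 µM and duplex at 15 µM. Ligand (10 mM DMSO stock) was added at 10 molar equivalents. Spectra were recorded 10 min after addition at 20 °C over 230–360 nm, averaged over three scans and baseline corrected.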

[7] = system: Quadruplex DNA; experiment: Binding affinity to human telomeric 23 G4 quadruplex DNA assessed as change in chiral structure at 10 molar equiv to DNA measured after 10 mins by circular dichroism spectroscopic analysis; type: nucleic-acid assay; outline: as §2
[8] = Binding affinity to synthetic 20-mer hairpin duplex DNA assessed as change in chiral structure at 10 molar equiv to DNA measured after 10 mins by circular dichroism spectroscopic analysis; outline: as §2
[9] = system: Quadruplex DNA; experiment: Binding affinity to synthetic c-KIT1 G4 quadruplex DNA assessed as change in chiral structure at 10 molar equiv to DNA measured after 10 mins by circular dichroism spectroscopic analysis; type: nucleic-acid assay; outline: as §2
[10] = system: Quadruplex DNA; experiment: Binding affinity to synthetic BCL2 G4 quadruplex DNA assessed as change in chiral structure at 10 molar equiv to DNA measured after 10 mins by circular dichroism spectroscopic analysis; type: nucleic-acid assay; outline: as §2
[11] = system: Jurkat; experiment: Cytotoxicity against human Jurkat cells assessed as cell viability at 50 uM measured after 48 hrs by combined MTT and trypan blue staining based cell counting assay relative to control; type: functional; conditions: read-out: Activity
Outline: (§3)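 Cells were seeded at 10^4/well (HDF 10^3), grown 24 h, then treated 48 h at 5–100 µM in 0.5% v/v DMSO. Read-outs were MTT (1 h, 37 °C, absorbance 550 nm; Jurkat handled by centrifugation) combined with trypan blue live/dead counting into a survival index versus untreated cells. IC50 came from nonlinear regression, n = 6 per experiment ×3 (n = 18), mean ± SEM.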

[12] = system: Jurkat; experiment: Induction of apoptosis in human Jurkat cells assessed as viable cells at 25 uM measured after 48 hrs by Annexin V-FITC/propidium iodide staining based flow cytometry (reference value: 97%); type: functional; conditions: read-out: Activity
[13] = system: Jurkat; experiment: Down regulation of c-MYC mRNA expression in human Jurkat cells at 25 uM measured after 24 hrs by RT-qPCR analysis relative to control; type: functional
Outline: (§4)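 Jurkat cells were treated 24 h at 25 µM, and total RNA was extracted with TRI Reagent. 0.5 µg RNA was reverse transcribed with MMLV RT and random primers (22 °C 10 min, 42 °C 60 min). SYBR qPCR ran 40 cycles (95/59/72 °C) in duplicate with GAPDH as reference. Relative expression was calculated by the […] method from at least three independent experiments.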

[14] = system: Jurkat; experiment: Down regulation of BCL2 mRNA expression in human Jurkat cells at 25 uM measured after 24 hrs by RT-qPCR analysis relative to control; type: functional; outline: as §4
[15] = system: Jurkat; experiment: Induction of apoptosis in human Jurkat cells assessed as late apoptotic cells at 25 uM measured after 48 hrs by Annexin V-FITC/propidium iodide staining based flow cytometry (reference value: 1.4%); type: functional
[16] = system: Jurkat; experiment: Induction of apoptosis in human Jurkat cells assessed as early apoptotic cells at 25 uM measured after 48 hrs by Annexin V-FITC/propidium iodide staining based flow cytometry (reference value: 0.3%); type: functional
[17] = system: Jurkat; experiment: Down regulation of BCL2 expression in human Jurkat cells at 25 uM measured after 24 hrs by Western blot analysis relative to control; type: functional
Outline: (§5)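 Jurkat cells treated 24 h at 25 µM were lysed in 50 mM Hepes pH 7.4, 50 mM NaCl, 1% Triton with protease inhibitors. Protein was quantified by Bradford and run on 10% SDS-PAGE to nitrocellulose. Blots were probed with anti-Bcl-2, anti-c-Myc and anti-β-actin and detected by ECL. Densitometry was normalised to β-actin and expressed as % of control; three independent experiments.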

[18] = system: Jurkat; experiment: Down regulation of c-MYC expression in human Jurkat cells at 25 uM measured after 24 hrs by Western blot analysis relative to control; type: functional; outline: as §5
[19] = system: Quadruplex DNA; experiment: Binding affinity to human Cy5-fluorescently labeled telomeric 23 G4 quadruplex DNA by microscale thermophoresis method; type: nucleic-acid assay
Outline: (§6)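 MST with Cy5-labelled oligonucleotides annealed at 1 µM in 5 mM KH2PO4/20 mM KCl (pH 7.0), then diluted in the same buffer with 0.1% Tween. DNA was held at 40 nM. Ligand was serially diluted 1:2 from a 4 mM DMSO stock and mixed 1:1 with DNA, giving 5% final DMSO. Kd was derived from thermophoresis binding curves.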

[20] = biological target: Quadruplex DNA; experiment: Binding affinity to synthetic Cy5-fluorescently labeled c-MYC G4 quadruplex DNA by microscale thermophoresis method; type: nucleic-acid assay; outline: as §6
[21] = biological target: Quadruplex DNA; experiment: Binding affinity to synthetic Cy5-fluorescently labeled c-KIT1 G4 quadruplex DNA by microscale thermophoresis method; type: nucleic-acid assay; outline: as §6
[22] = system: HaCaT; experiment: Cytotoxicity against human HaCaT cells assessed as reduction in cell viability measured after 48 hrs by combined MTT assay; type: cell-based; outline: as §3
[23] = Binding affinity to synthetic Cy5-fluorescently labeled 20-mer hairpin duplex DNA by microscale thermophoresis method; outline: as §6
[24] = system: A-375; experiment: Cytotoxicity against human A375 cells assessed as reduction in cell viability measured after 48 hrs by combined MTT assay; type: functional, cell-based; conditions: A-375, 48 h; outline: as §3
[25] = system: MCF7; experiment: Cytotoxicity against human MCF7 cells assessed as reduction in cell viability measured after 48 hrs by combined MTT assay; type: functional, cell-based; conditions: MCF7, 48 h; outline: as §3
[26] = system: Quadruplex DNA; experiment: Binding affinity to synthetic c-MYC G4 quadruplex DNA up to 5:1 compound/DNA ratio by 1H-NMR analysis; type: nucleic-acid assay
Outline: (§7)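 1H NMR titration of G4 DNA at 0.2 mM in H2O/D2O 9:1 containing 5 mM KH2PO4, 20 mM KCl, 0.2 mM EDTA (pH 7.0), with DPFGSE water suppression. Ligand aliquots from 20 mM deutero-DMSO stock were added in the tube up to 5:1 ligand/G4. Imino and aromatic proton shifts were monitored.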

[27] = system: NHDF; experiment: Cytotoxicity against HDF cells assessed as reduction in cell viability measured after 48 hrs by combined MTT assay; type: cell-based; conditions: Homo sapiens; outline: as §3
[28] = system: HCT-116; experiment: Cytotoxicity against human HCT116 cells assessed as reduction in cell viability measured after 48 hrs by combined MTT assay; type: functional, cell-based; conditions: HCT-116, 48 h; outline: as §3
[29] = biological target: Quadruplex DNA; experiment: Binding affinity to synthetic Cy5-fluorescently labeled BCL2 G4 quadruplex DNA by microscale thermophoresis method; type: nucleic-acid assay; outline: as §6
[30] = system: Quadruplex DNA; experiment: Binding affinity to synthetic BCL2 G4 quadruplex DNA up to 5:1 compound/DNA ratio by 1H-NMR analysis; type: nucleic-acid assay; outline: as §7
[31] = system: Jurkat; experiment: Cytotoxicity against human Jurkat cells assessed as reduction in cell viability measured after 48 hrs by combined MTT and trypan blue staining based cell counting assay; type: functional; outline: as §3

ΔTm [1]: 1.9 °C
ΔTm [2]: 1.2 °C
ΔTm [3]: 1.9 °C
ΔTm [4]: 0.8 °C
ΔTm [5]: 0.1 °C
Compound: CC(C)(C)Nc1c(-c2ccccc2OCCN2CCOCC2)nc2c3ncn(CCN4CCOCC4)c3ncn12

ΔTm [1]: 2.5 °C
ΔTm [2]: 0.2 °C
ΔTm [3]: 2.8 °C
ΔTm [4]: 2.1 °C
ΔTm [5]: 0.6 °C
Compound: CN(C)c1ccc(-c2nc3c4ncn(CCCNC(=N)N)c4ncn3c2NC(C)(C)C)cc1

Activity [6]: inactive
ΔTm [1]: 7.2 °C
Activity [7]: inactive
ΔTm [2]: 1.9 °C
Activity [8]: inactive
ΔTm [3]: 9.2 °C
Activity [9]: inactive
Activity [10]: inactive
ΔTm [4]: 5.2 °C
ΔTm [5]: 2.4 °C
Compound: CN(C)c1ccc(-c2nc3c4ncn(CCN5CCOCC5)c4ncn3c2NC(C)(C)C)cc1

ΔTm [1]: 19.5 °C
ΔTm [2]: 7.5 °C
ΔTm [3]: 13.4 °C
ΔTm [4]: 7.3 °C
ΔTm [5]: 4.8 °C
Compound: CN(C)c1ccc(-c2nc3c4ncn(CCN5CCCC5)c4ncn3c2NC(C)(C)C)cc1

ΔTm [1]: 9.5 °C
ΔTm [2]: 9.7 °C
ΔTm [3]: 10.1 °C
ΔTm [4]: 5.1 °C
ΔTm [5]: 3.8 °C
Compound: CN(C)CCCn1cnc2c1ncn1c(NC(C)(C)C)c(-c3ccc(N4CCOCC4)cc3)nc21

Activity [6]: inactive
deltaTm [1]: inactive
Activity [7]: inactive
deltaTm [2]: inactive
Activity [8]: inactive
deltaTm [3]: inactive
Activity [9]: inactive
Activity [10]: inactive
deltaTm [4]: inactive
deltaTm [5]: inactive
Compound: CC(C)(C)Nc1c(-c2ccc(Cl)cc2)nc2[nH]c(=O)c3ncn(CCN4CCOCC4)c3n12

ΔTm [1]: 11.5 °C
ΔTm [2]: 0.2 °C
ΔTm [3]: 8.2 °C
ΔTm [4]: 2.6 °C
ΔTm [5]: 1.2 °C
Compound: CN(C)CCCn1cnc2c1ncn1c(NC(C)(C)C)c(-c3ccccc3F)nc21
viability at 50 µM [11]: 60%
viability at 25 µM [12]: 16%
Activity [13]: 56%
Activity [14]: 43%
Activity [15]: 68%
Activity [16]: 13%
Activity [17]: Active
Activity [18]: Active

Activity [19]: inactive
Kd [20]: 26 µM
ΔTm [1]: 12.8 °C
Kd [21]: 51 µM
ΔTm [2]: -0.5 °C
Activity [23]: inactive
ΔTm [3]: 6.7 °C
Activity [26]: Active
ΔTm [4]: 2.8 °C
Kd [29]: 60 µM
Activity [30]: Active
ΔTm [5]: 2.4 °C
Compound: CN(C)CCCn1cnc2c1ncn1c(NC(C)(C)C)c(-c3ccc(Cl)cc3)nc21
viability at 50 µM [11]: 25%
viability at 25 µM [12]: 0.5%
Activity [13]: 66%
Activity [14]: 67%
IC50 [22]: > 100 µM
Activity [15]: 99%
Activity [16]: 0.5%
IC50 [24]: > 100 µM
IC50 [25]: > 100 µM
IC50 [27]: 80 µM
IC50 [28]: > 100 µM
Activity [17]: 40%
Activity [31]: Dose-dependent effect
IC50 [31]: 17 µM
Activity [18]: 50%

ΔTm [1]: 1.1 °C
ΔTm [2]: 0.5 °C
ΔTm [3]: 1.7 °C
ΔTm [4]: 1.4 °C
ΔTm [5]: -0.1 °C
Compound: CN(C)c1ccc(-c2nc3c4ncn(CCCN)c4ncn3c2NC(C)(C)C)cc1
